Laboratory results published in ChEMBL document CHEMBL4330143, “Maximizing ER-α Degradation Maximizes Activity in a Tamoxifen-Resistant Breast Cancer Model: Identification of GDC-0927” (ACS Med Chem Lett, 2019).
Activity calls are given as the source filed them. No cut-off for these calls is given here.

Experiments:
[1] = Unbound fraction in mouse plasma; format: ADME, cell-free
[2] = test system: Rattus norvegicus; assay: In vivo inverse agonist activity at ERalpha in CD-IGS rat assessed as decrease in uterine weight at 10 mg/kg, po for 3 consecutive days measured at 24 hrs post last dose; format: functional, organism-based
Outline: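 Rat uterine wet weight assay run in agonist mode, with no ethynyl estradiol added. Oral dosing at 10 mg/kg for 3 days. Uterine weights compared with those of vehicle-treated animals.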

[3] = target: T1, Mineralocorticoid receptor (Homo sapiens) (UniProt P08235); assay: Agonist activity at MR (unknown origin) by transcriptional reporter assay
T1 sequence (whole entry): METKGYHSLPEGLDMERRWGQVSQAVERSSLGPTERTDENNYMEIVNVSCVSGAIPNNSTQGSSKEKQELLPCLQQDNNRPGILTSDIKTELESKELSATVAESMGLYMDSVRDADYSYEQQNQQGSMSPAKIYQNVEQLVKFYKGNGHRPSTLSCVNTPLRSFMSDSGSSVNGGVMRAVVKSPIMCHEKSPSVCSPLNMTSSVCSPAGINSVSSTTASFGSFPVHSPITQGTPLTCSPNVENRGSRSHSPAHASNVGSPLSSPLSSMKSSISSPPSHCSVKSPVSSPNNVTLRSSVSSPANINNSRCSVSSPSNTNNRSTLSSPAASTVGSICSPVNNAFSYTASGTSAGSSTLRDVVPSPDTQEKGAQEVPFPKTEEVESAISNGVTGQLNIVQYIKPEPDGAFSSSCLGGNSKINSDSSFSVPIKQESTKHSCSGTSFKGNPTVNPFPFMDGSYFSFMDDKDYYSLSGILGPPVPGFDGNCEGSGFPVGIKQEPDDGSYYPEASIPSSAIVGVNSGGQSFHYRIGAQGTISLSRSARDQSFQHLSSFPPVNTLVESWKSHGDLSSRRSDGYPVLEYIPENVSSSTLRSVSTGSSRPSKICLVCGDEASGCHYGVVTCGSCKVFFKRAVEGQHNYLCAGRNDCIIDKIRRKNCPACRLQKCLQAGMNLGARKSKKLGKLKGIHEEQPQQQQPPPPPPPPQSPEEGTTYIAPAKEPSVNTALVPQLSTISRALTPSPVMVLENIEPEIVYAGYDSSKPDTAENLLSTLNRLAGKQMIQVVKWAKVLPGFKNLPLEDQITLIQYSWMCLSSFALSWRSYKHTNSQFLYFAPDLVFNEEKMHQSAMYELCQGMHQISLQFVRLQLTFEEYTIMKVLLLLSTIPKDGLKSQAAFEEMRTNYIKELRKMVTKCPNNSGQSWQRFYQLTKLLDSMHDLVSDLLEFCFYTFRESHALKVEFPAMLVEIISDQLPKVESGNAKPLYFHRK

[4] = target: T2, Progesterone receptor (Homo sapiens) (UniProt P06401); assay: Agonist activity at PR-B (unknown origin) by transcriptional reporter assay
T2 sequence (whole entry): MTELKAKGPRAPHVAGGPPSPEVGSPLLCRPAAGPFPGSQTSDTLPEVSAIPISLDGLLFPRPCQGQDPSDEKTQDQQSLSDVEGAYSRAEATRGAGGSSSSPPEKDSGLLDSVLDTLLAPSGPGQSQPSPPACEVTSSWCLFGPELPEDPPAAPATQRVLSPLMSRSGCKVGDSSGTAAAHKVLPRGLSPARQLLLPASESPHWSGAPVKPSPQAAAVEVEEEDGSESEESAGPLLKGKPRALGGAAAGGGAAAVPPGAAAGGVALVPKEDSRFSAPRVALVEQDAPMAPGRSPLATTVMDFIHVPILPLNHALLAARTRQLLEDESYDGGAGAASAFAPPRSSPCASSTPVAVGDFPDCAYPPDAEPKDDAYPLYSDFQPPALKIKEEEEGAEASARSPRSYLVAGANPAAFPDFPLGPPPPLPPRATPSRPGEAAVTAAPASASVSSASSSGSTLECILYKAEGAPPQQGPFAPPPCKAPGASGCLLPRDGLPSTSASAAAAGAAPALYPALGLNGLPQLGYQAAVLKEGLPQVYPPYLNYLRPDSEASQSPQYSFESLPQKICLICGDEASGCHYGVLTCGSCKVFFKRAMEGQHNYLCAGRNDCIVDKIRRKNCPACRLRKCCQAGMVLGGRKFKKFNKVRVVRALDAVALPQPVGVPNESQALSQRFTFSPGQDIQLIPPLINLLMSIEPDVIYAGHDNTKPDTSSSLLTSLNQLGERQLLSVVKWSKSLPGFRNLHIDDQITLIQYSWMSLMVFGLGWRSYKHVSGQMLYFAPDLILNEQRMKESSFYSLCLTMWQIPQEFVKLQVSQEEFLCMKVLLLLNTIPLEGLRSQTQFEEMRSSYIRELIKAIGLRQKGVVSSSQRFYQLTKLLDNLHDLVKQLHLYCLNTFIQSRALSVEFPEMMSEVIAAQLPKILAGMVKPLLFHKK

[5] = Genotoxicity in Salmonella typhimurium TA98 by Ames test; format: toxicity; conditions: salmonella enterica subsp. enterica serovar […]
[6] = target: Sodium-dependent dopamine transporter (Homo sapiens, UniProt Q01959); assay: Inhibition of dopamine transporter (unknown origin)
Outline: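 Cell-based functional follow-up assay, done after hits in a radioligand binding panel run under protein-free conditions. Value reported as IC50.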

[7] = target: Voltage-gated inwardly rectifying potassium channel KCNH2 (Homo sapiens, UniProt Q12809); assay: Inhibition of human ERG by patch clamp method
[8] = Unbound AUC (0 to 24 hrs) in nude mouse xenografted with tamoxifen-resistant human MCF7 cells at 100 mg/kg, po daily for 28 days measured on day 28 post last dose; format: ADME, organism-based; conditions: in vivo
Outline: (§1)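 Tamoxifen-resistant MCF-7 xenograft mice carrying subcutaneous 0.72 mg estradiol pellets. Plasma pharmacokinetics sampled on day 28 of the study, at take-down.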

[9] = Unbound Cmax in nude mouse xenografted with tamoxifen-resistant human MCF7 cells at 100 mg/kg, po daily for 28 days measured on day 28 post last dose; format: ADME, organism-based; conditions: in vivo, 672 h; outline: as §1
[10] = target: T3, Cytochrome P450 1A2 (Homo sapiens, UniProt P05177); assay: Competitive inhibition of CYP1A2 (unknown origin); format: ADME
T3 sequence (P05177 whole entry): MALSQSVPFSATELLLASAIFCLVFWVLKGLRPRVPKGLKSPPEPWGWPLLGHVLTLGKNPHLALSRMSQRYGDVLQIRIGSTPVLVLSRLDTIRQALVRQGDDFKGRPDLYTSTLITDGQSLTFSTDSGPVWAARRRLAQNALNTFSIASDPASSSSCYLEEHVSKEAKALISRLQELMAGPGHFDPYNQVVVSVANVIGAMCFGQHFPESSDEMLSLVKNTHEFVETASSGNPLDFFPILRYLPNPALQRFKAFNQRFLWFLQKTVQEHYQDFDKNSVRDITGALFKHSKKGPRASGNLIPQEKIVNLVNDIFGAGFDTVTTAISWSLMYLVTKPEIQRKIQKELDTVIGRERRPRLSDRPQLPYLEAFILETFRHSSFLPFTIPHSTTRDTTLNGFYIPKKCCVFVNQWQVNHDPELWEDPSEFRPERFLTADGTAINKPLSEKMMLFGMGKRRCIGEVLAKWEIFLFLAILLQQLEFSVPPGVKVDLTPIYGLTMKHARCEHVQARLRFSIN

Chain of Sodium-dependent dopamine transporter (Q01959 whole entry): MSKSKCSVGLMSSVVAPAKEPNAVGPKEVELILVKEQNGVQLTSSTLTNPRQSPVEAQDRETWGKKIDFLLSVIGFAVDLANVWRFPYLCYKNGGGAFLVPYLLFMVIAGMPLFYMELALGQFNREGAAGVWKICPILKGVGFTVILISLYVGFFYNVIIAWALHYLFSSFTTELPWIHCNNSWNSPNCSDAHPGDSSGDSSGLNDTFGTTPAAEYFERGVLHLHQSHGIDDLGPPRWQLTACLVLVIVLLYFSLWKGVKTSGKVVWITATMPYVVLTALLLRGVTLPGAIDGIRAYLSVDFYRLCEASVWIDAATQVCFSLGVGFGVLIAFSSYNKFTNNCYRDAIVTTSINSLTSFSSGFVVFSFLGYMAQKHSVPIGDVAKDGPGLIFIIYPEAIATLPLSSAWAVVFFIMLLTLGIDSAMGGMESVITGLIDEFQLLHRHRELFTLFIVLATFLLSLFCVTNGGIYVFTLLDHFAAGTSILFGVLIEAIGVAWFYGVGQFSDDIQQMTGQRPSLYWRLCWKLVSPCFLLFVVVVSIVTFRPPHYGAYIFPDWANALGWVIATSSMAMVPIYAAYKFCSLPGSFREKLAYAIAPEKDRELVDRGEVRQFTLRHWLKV
Chain of Voltage-gated inwardly rectifying potassium channel KCNH2 (Q12809 whole entry): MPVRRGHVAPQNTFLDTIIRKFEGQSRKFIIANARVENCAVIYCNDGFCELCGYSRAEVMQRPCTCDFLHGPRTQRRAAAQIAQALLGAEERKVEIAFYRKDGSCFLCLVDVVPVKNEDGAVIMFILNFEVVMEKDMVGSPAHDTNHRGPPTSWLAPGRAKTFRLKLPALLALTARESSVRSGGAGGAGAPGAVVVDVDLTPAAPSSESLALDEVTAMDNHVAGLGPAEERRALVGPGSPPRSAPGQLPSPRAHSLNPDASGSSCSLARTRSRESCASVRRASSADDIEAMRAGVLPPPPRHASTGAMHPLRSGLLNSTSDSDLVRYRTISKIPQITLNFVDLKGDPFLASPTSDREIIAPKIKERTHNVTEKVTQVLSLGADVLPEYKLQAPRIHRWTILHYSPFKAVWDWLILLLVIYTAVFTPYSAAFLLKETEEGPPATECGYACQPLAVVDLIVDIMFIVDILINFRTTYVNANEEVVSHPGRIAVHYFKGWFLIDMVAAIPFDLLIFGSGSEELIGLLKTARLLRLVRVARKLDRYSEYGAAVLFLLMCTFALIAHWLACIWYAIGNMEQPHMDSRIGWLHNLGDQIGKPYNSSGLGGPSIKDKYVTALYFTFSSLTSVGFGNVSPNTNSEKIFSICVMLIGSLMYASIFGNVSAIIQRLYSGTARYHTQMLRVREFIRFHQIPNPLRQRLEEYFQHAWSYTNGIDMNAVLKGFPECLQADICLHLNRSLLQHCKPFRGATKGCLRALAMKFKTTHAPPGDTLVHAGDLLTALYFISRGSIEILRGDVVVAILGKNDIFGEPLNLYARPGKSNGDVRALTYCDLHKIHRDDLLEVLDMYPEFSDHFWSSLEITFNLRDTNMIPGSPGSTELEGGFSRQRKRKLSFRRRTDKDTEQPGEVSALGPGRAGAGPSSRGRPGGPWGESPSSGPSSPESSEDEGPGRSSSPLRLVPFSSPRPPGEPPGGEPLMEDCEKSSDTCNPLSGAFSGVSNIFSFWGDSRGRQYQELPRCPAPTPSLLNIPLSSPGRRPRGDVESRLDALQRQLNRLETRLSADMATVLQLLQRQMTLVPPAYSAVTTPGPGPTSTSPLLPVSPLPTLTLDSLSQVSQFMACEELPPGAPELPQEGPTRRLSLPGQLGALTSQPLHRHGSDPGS

## CC1=C(c2cccc(O)c2)[C@H](c2ccc(OCCN3CC(CF)C3)cc2)Oc2ccc(O)cc21
[1]
  Fu: 1.9%
[2]
  Activity: Active
[3]
  Activity: inactive
[4]
  Activity: inactive
[5]
  Activity: Non-Toxic
[6]
  IC50: 0.39 µM
[7]
  IC50: 4.6 µM
[8]
  fAUC: 130 ng·h/mL
[9]
  fCmax: 0.018 µg/mL
[10]
  IC50: > 10 µM
